Data as given in ChEMBL document CHEMBL4346654 (Eur J Med Chem, 2019).
In brackets after ≈: the same amount, converted by molar mass.

Columns and labels:
Type in all cases: functional
Staphylococcus aureus [1] = assay: Bactericidal activity against MLS/methicillin-resistant Staphylococcus aureus PU 32 expressing inducible ermA gene pretreated followed by subculture in absence of compound measured after 24 hrs
Outline: (§1)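 MBC assay. Following MIC determination by CLSI standard two-fold broth dilution, samples at 1–8 fold MIC were transferred to fresh culture medium. They were subcultured for 24 h without antibiotic. Isolates were identified by 16S rDNA sequencing. S. aureus ATCC 29213 was used as a control strain.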

Haemophilus influenzae [2] = assay: Selectivity ratio of MBC to MIC for azithromycin-susceptible Haemophilus influenzae ATCC 49247
Outline: (§2)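 Isolates were identified by 16S rDNA sequencing. MIC was determined by CLSI-recommended two-fold broth dilution. For MBC, samples from 1–8 fold MIC were transferred to culture medium and subcultured for 24 h without antibiotic.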

Haemophilus influenzae [3] = assay: Antibacterial activity against azithromycin-susceptible Haemophilus influenzae ATCC 49247 assessed as reduction in microbial growth by CLSI based two-fold broth dilution method
Staphylococcus aureus [4] = assay: Antibacterial activity against MLS-resistant Staphylococcus aureus PU 20 expressing constitutive ermC gene assessed as reduction in microbial growth by CLSI based two-fold broth dilution method
Staphylococcus aureus [5] = assay: Bactericidal activity against MLS-resistant Staphylococcus aureus PU 20 expressing constitutive ermC gene pretreated followed by subculture in absence of compound measured after 24 hrs; outline: as §1
Streptococcus pneumoniae [6] = assay: Bactericidal activity against erythromycin-susceptible Streptococcus pneumoniae ATCC49619 pretreated followed by subculture in absence of compound measured after 24 hrs; outline: as §2
Streptococcus pneumoniae [7] = assay: Antibacterial activity against penicillin-susceptible Streptococcus pneumoniae PU 09 expressing mef gene assessed as reduction in microbial growth by CLSI based two-fold broth dilution method
Streptococcus pneumoniae [8] = assay: Antibacterial activity against Streptococcus pneumoniae 07P390 expressing constitutive ermB gene assessed as reduction in microbial growth by CLSI based two-fold broth dilution method
Streptococcus pyogenes [9] = assay: Selectivity ratio of MBC to MIC for Streptococcus pyogenes 12-207 expressing mef gene; outline: as §2
Streptococcus pneumoniae [10] = assay: Bactericidal activity against penicillin-susceptible Streptococcus pneumoniae PU 09 expressing mef gene pretreated followed by subculture in absence of compound measured after 24 hrs; outline: as §2
Streptococcus pyogenes [11] = assay: Selectivity ratio of MBC to MIC for MLS-resistant Streptococcus pyogenes 01-968 expressing inducible ermB gene
Outline: (§3)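 MBC/MIC ratio. MIC was measured by CLSI standard two-fold broth dilution. MBC was measured by transferring samples at 1–8 fold MIC to culture medium and subculturing for 24 h without antibiotic. Isolates were identified by 16S rDNA sequencing.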

Streptococcus pyogenes [12] = assay: Bactericidal activity against MLS-resistant Streptococcus pyogenes 12-206 expressing constitutive ermA gene pretreated followed by subculture in absence of compound measured after 24 hrs; outline: as §1
Moraxella catarrhalis [13] = assay: Bactericidal activity against erythromycin-susceptible Moraxella catarrhalis 13L332 pretreated followed by subculture in absence of compound measured after 24 hrs; outline: as §2
Streptococcus pyogenes [14] = assay: Bactericidal activity against MLS-resistant Streptococcus pyogenes 01-968 expressing inducible ermB gene pretreated followed by subculture in absence of compound measured after 24 hrs; outline: as §1
Streptococcus pyogenes [15] = assay: Antibacterial activity against MLS-resistant Streptococcus pyogenes 12-206 expressing constitutive ermA gene assessed as reduction in microbial growth by CLSI based two-fold broth dilution method
Streptococcus pneumoniae [16] = assay: Antibacterial activity against erythromycin-susceptible Streptococcus pneumoniae ATCC49619 assessed as reduction in microbial growth by CLSI based two-fold broth dilution method
Streptococcus pyogenes [17] = assay: Antibacterial activity against Streptococcus pyogenes 12-207 expressing mef gene assessed as reduction in microbial growth by CLSI based two-fold broth dilution method
Staphylococcus aureus [18] = assay: Selectivity ratio of MBC to MIC for MLS/methicillin-resistant Staphylococcus aureus PU 32 expressing inducible ermA gene; outline: as §3
Moraxella catarrhalis [19] = assay: Selectivity ratio of MBC to MIC for erythromycin-susceptible Moraxella catarrhalis 13L332; outline: as §2
Streptococcus pyogenes [20] = assay: Bactericidal activity against Streptococcus pyogenes 12-207 expressing mef gene pretreated followed by subculture in absence of compound measured after 24 hrs; outline: as §2
Staphylococcus aureus [21] = assay: Antibacterial activity against MLS-resistant Staphylococcus aureus PU 32 expressing inducible ermA gene assessed as reduction in microbial growth by CLSI based two-fold broth dilution method
Streptococcus pyogenes [22] = assay: Antibacterial activity against MLS-resistant Streptococcus pyogenes 01-968 expressing inducible ermB gene assessed as reduction in microbial growth by CLSI based two-fold broth dilution method
Streptococcus pneumoniae [23] = assay: Bactericidal activity against Streptococcus pneumoniae 07P390 expressing constitutive ermB gene pretreated followed by subculture in absence of compound measured after 24 hrs; outline: as §2
Streptococcus pyogenes [24] = assay: Selectivity ratio of MBC to MIC for MLS-resistant Streptococcus pyogenes 12-206 expressing constitutive ermA gene; outline: as §3
Streptococcus pneumoniae [25] = assay: Selectivity ratio of MBC to MIC for Streptococcus pneumoniae 07P390 expressing constitutive ermB gene; outline: as §2
Moraxella catarrhalis [26] = assay: Antibacterial activity against erythromycin-susceptible Moraxella catarrhalis 13L332 assessed as reduction in microbial growth by CLSI based two-fold broth dilution method
Haemophilus influenzae [27] = assay: Bactericidal activity against azithromycin-susceptible Haemophilus influenzae ATCC 49247 pretreated followed by subculture in absence of compound measured after 24 hrs; outline: as §2
Streptococcus pneumoniae [28] = assay: Selectivity ratio of MBC to MIC for penicillin-susceptible Streptococcus pneumoniae PU 09 expressing mef gene; outline: as §2
Streptococcus pneumoniae [29] = assay: Selectivity ratio of MBC to MIC for erythromycin-susceptible Streptococcus pneumoniae ATCC49619; outline: as §2
Staphylococcus aureus [30] = assay: Selectivity ratio of MBC to MIC for MLS-resistant Staphylococcus aureus PU 20 expressing constitutive ermC gene; outline: as §3

Row | Compound | MBC (Staphylococcus aureus [1]) | Selectivity ratio (Haemophilus influenzae [2]) | MIC (Haemophilus influenzae [3]) | MIC (Staphylococcus aureus [4]) | MBC (Staphylococcus aureus [5]) | MBC (Streptococcus pneumoniae [6]) | MIC (Streptococcus pneumoniae [7]) | MIC (Streptococcus pneumoniae [8]) | Selectivity ratio (Streptococcus pyogenes [9]) | MBC (Streptococcus pneumoniae [10]) | Selectivity ratio (Streptococcus pyogenes [11]) | MBC (Streptococcus pyogenes [12]) | MBC (Moraxella catarrhalis [13]) | MBC (Streptococcus pyogenes [14]) | MIC (Streptococcus pneumoniae [16]) | Selectivity ratio (Staphylococcus aureus [18]) | MIC (Staphylococcus aureus [21]) | MIC (Streptococcus pyogenes [22]) | MBC (Haemophilus influenzae [27]) | Selectivity ratio (Streptococcus pneumoniae [28]) | also measured
1 | CC[C@H]1OC(=O)[C@@](C)(F)C(=O)[C@H](C)[C@@H](O[C@@H]2O[C@H](C)C[C@H](N(C)C)[C@H]2O)[C@](C)(OC)C[C@@H](C)/C(=N\OCC#Cc2ccc3c(c2)c(=O)c(C(=O)NC)cn3CC)[C@H](C)[C@H]2OC(=O)O[C@@]21C | > 16 µg/mL | 2 | 32 µg/mL | 128 µg/mL | > 256 µg/mL | ≤ 0.008 µg/mL | 0.25 µg/mL | 0.125 µg/mL | 4 | 1 µg/mL (≈ 1.1 µM) | >8 | > 1 µg/mL | > 32 µg/mL | > 0.016 µg/mL | ≤ 0.008 µg/mL | >8 | 2 µg/mL | ≤ 0.002 µg/mL | 64 µg/mL (≈ 70.1 µM) | 4 | MIC (Streptococcus pyogenes [15]): 0.125 µg/mL; MIC (Streptococcus pyogenes [17]): 0.25 µg/mL; Selectivity ratio (Moraxella catarrhalis [19]): >8; MBC (Streptococcus pyogenes [20]): 1 µg/mL (≈ 1.1 µM); MBC (Streptococcus pneumoniae [23]): > 1 µg/mL; Selectivity ratio (Streptococcus pyogenes [24]): >8; Selectivity ratio (Streptococcus pneumoniae [25]): >8; MIC (Moraxella catarrhalis [26]): 4 µg/mL
2 | CC[C@H]1OC(=O)[C@@](C)(F)C(=O)[C@H](C)[C@@H](O[C@@H]2O[C@H](C)C[C@H](N(C)C)[C@H]2O)[C@](C)(OC)C[C@@H](C)/C(=N\OC/C=C/c2ccc3c(c2)c(=O)c(C(=O)NC)cn3CC)[C@H](C)[C@H]2OC(=O)O[C@@]21C | > 16 µg/mL | 2 | 128 µg/mL | 128 µg/mL | > 256 µg/mL | ≤ 0.008 µg/mL | 0.5 µg/mL | 0.25 µg/mL | 4 | 0.5 µg/mL (≈ 0.546 µM) | >8 | > 8 µg/mL | 64 µg/mL (≈ 69.9 µM) | > 0.125 µg/mL | ≤ 0.008 µg/mL | >8 | 2 µg/mL | 0.016 µg/mL | 256 µg/mL (≈ 280 µM) | 1 | MIC (Streptococcus pyogenes [15]): 1 µg/mL; MIC (Streptococcus pyogenes [17]): 0.25 µg/mL; Selectivity ratio (Moraxella catarrhalis [19]): 8; MBC (Streptococcus pyogenes [20]): 1 µg/mL (≈ 1.09 µM); MBC (Streptococcus pneumoniae [23]): > 2 µg/mL; Selectivity ratio (Streptococcus pyogenes [24]): >8; Selectivity ratio (Streptococcus pneumoniae [25]): >8; MIC (Moraxella catarrhalis [26]): 8 µg/mL
3 | CC[C@H]1OC(=O)[C@@](C)(F)C(=O)[C@H](C)[C@@H](O[C@@H]2O[C@H](C)C[C@H](N(C)C)[C@H]2O)[C@](C)(OC/C=C/c2ccc3c(c2)c(=O)c(C(=O)NC)cn3C2CC2)C[C@@H](C)/C(=N\OC)[C@H](C)[C@H]2OC(=O)O[C@@]21C | > 8 µg/mL | 1 | 32 µg/mL | 256 µg/mL | > 256 µg/mL | ≤ 0.008 µg/mL | 0.25 µg/mL | ≤ 0.008 µg/mL | 4 | 0.5 µg/mL (≈ 0.539 µM) | >8 | > 0.25 µg/mL | > 8 µg/mL | > 0.016 µg/mL | ≤ 0.008 µg/mL | >8 | 1 µg/mL | ≤ 0.002 µg/mL | 32 µg/mL (≈ 34.5 µM) | 2 | MIC (Streptococcus pyogenes [15]): 0.031 µg/mL; MIC (Streptococcus pyogenes [17]): 0.125 µg/mL; Selectivity ratio (Moraxella catarrhalis [19]): >8; MBC (Streptococcus pyogenes [20]): 0.5 µg/mL (≈ 0.539 µM); MBC (Streptococcus pneumoniae [23]): > 0.062 µg/mL; Selectivity ratio (Streptococcus pyogenes [24]): >8; Selectivity ratio (Streptococcus pneumoniae [25]): >8; MIC (Moraxella catarrhalis [26]): 1 µg/mL
4 | CC[C@H]1OC(=O)[C@@](C)(F)C(=O)[C@H](C)[C@@H](O[C@@H]2O[C@H](C)C[C@H](N(C)C)[C@H]2O)[C@](C)(OC)C[C@@H](C)/C(=N\OCC#Cc2cncc3ccccc23)[C@H](C)[C@H]2OC(=O)O[C@@]21C | > 32 µg/mL | 2 | 64 µg/mL | 64 µg/mL | > 256 µg/mL | 4 µg/mL (≈ 4.93 µM) | 8 µg/mL | > 32 µg/mL |  | 8 µg/mL (≈ 9.85 µM) | >8 |  |  | > 4 µg/mL | 2 µg/mL | >8 | 4 µg/mL | 0.5 µg/mL | 128 µg/mL (≈ 158 µM) | 1 | Selectivity ratio (Streptococcus pneumoniae [29]): 2; Selectivity ratio (Staphylococcus aureus [30]): >4
